In paper PMC7079113 (Diabetes, Obesity & Metabolism, 2019):
Marks after values point to notes of the source that are not given here.

Assays:
[1] = Single-dose safety and local tolerability; type: in vivo, patients with type 1 diabetes mellitus (human); details: for Hypoglycaemic events at various time points after the clamp period: > 30 hours after injection, considered a side effect of the patients' usual insulin treatment; for Number of AEs during or after administration / Patients who experienced AEs during or after administration / Patients who experienced AEs during or after administration, percentage: safety population N = 114
How it was run: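 Randomised crossover in which each patient received three insulin glargine preparations as single s.c. 0.4 U/kg doses, at visits 5–28 days apart (minimum 5-day washout). Each dose was given under a 30-h automated euglycaemic clamp. Safety and injection-site tolerability were assessed at each visit: AEs, haematology, biochemistry, urinalysis, physical exam, vital signs, ECGs and blood glucose. Hypoglycaemia was graded severe/symptomatic/asymptomatic. Results were summarised descriptively.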

[2] = tested on: glucose infusion rate; test: 30-hour automated euglycaemic clamp; type: in vivo, patients with type 1 diabetes mellitus (human); details: for AUCGIR0–6h, geometric mean (90% CI): 0-6 h; for AUCGIR0–6h, geometric mean (90% CI) / AUCGIR6–30h, geometric mean (90% CI): N = 111 MYL-1501D, 111 US IG, 113 EU IG; for AUCGIR6–30h, geometric mean (90% CI): 6-30 h
[3] = LC–MS/MS; for AUCins.0‐6h of M1, geometric mean (90% CI) / AUCins.6‐30h of M1, geometric mean (90% CI): secondary PK endpoint, 87 US IG; for AUCins.0‐6h of M1, geometric mean (90% CI): N = 85 MYL-1501D, 84 EU IG; for AUCins.6‐30h of M1, geometric mean (90% CI): N = 87 MYL-1501D, 86 EU IG
[4] = ELISA, ratio of treatments vs US IG
[5] = secondary PD, vs US IG, N = 111
[6] = vs US IG, N = 74 (MYL-1501D), 72 (EU IG)

Row | Substance | Hypoglycaemic events at various time points after the clamp period [1] | Tolerability ([1]; single s.c. 0.4 U/kg) | Number of AEs during or after administration ([1]; single s.c. 0.4 U/kg) | Patients who experienced AEs during or after administration ([1]; single s.c. 0.4 U/kg) | Patients who experienced AEs during or after administration, percentage ([1]; single s.c. 0.4 U/kg) | AUCGIR0–30h (secondary analysis), geometric LS mean ratio (90% CI) vs US IG ([2]; including very low response profiles, linear mixed model, vs US IG, n = 111) | GIRmax, geometric LS mean ratio (90% CI) vs US IG ([2]; primary PD, vs US IG, N = 102) | AUCGIR0–6h, geometric mean (90% CI) ([2]; secondary PD) | AUCGIR6–30h, geometric mean (90% CI) ([2]; secondary PD) | AUCGIR0–6h, geometric LS mean ratio (90% CI) vs US IG [2, 5] | AUCGIR6–30h, geometric LS mean ratio (90% CI) vs US IG [2, 5] | AUCins.0‐6h of M1, geometric LS mean ratio (90% CI) vs US IG ([3]; vs US IG, N = 73 (MYL-1501D), 71 (EU IG)) | AUCins.0–30h of M1, geometric LS mean ratio (90% CI) vs US IG [3, 6] | AUCins.6‐30h of M1, geometric LS mean ratio (90% CI) vs US IG [3, 6] | Cins.max of M1, geometric LS mean ratio (90% CI) vs US IG [3, 6] | AUCins.0‐6h of M1, geometric mean (90% CI) [3] | AUCins.6‐30h of M1, geometric mean (90% CI) [3] | AUCins.0–30h, geometric LS mean ratio (90% CI) vs US IG ([4]; N = 107) | Cins.max, geometric LS mean ratio (90% CI) vs US IG ([4]; N = 110) | Injection site reactions ([1]; mild, single s.c. 0.4 U/kg)
1 | insulin glargine [EU IG] | six | generally well tolerated | 34 AEs | 24 patients | 21.1% | 0.96 (0.77–1.20) ^e | 0.98 (0.90–1.07) | 72.8 (49.4–107) mg/kg | 567 (418–769) mg/kg | 0.82 (0.55–1.23) | 1.09 (0.79–1.48) | 1.06 (0.93–1.20) | 1.01 (0.94–1.08) | 1.00 (0.93–1.08) | 1.02 (0.96–1.08) | 203 (180–229) pmol·h/L | 1088 (1001–1181) pmol·h/L | 1.02 (0.95–1.09) | 1.00 (0.93–1.08) | –
2 | insulin glargine [US IG] | 16 | generally well tolerated | 34 AEs | 20 patients | 17.9% | – | – | 88.3 (59.7–131) mg/kg | 522 (384–710) mg/kg | – | – | – | – | – | – | 192 (171–217) pmol·h/L | 1086 (1000–1179) pmol·h/L | – | – | one
